Legend:
[1] = tested on: AND TCRtg DP thymocytes (AND.Rag1^−/−H-2^d); experiment: CD69 upregulation assay, AND thymocytes; assay type: cell-based, mouse; conditions: I-E^k-Ig dimers + anti-CD28, overnight
Summary of the method: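 Plates coated overnight at 4°C in PBS with 1 µg/well self-peptide-loaded I-E^k-Ig dimer (S2-cell-expressed, Protein A-purified; loaded 72 h at 37°C in 0.2 M citrate–PO₄ pH 5.0, then neutralized with 1 M pH 9.0) plus 10 µg/well anti-CD28. Thymocytes (1 × 10⁶/well) cultured overnight at 37°C in IMDM/10% FCS/2-ME; CD69 by flow cytometry. Two independent experiments.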

AND TCRtg DP thymocytes = experiment: Thymic reaggregate culture, positive selection of AND; assay type: cell-based, mouse; conditions: ANV41.2 I-E^k cells, 96 hours
Summary of the method: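 DP thymocytes from newborn (3–14 d) AND.Rag1⁻/⁻H-2^d mice, CD8-bead purified (1 × 10⁶), were pelleted with 5 × 10⁵ untreated ANV41.2 I-E^k cells as standing drops on transwells. Peptide was added to the lower well in I-20 plus medium (Hb control 30 µM). Cultures ran 96 h at 37°C, then CD4/CD8 flow for %CD4SP. Mean ± s.e.m. of 5 experiments; Mann-Whitney.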

[2] = tested on: AND TCRtg CD4^+ peripheral T cells; experiment: Co-agonist assay; assay type: cell-based, mouse; conditions: I-E^k-Ig dimers
Summary of the method: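 I-E^k-Ig dimers co-loaded with MCC and test or Hb control peptide at ratios of 1:10 to 1:1,000 (pH 5.0 citrate–PO₄, 37°C, 72 h), coated at 1 µg/well in triplicate. One to 2 × 10⁶ purified splenic AND CD4⁺ T cells (H-2^b) were added per well and cultured three days. ³H-TdR was pulsed for the final 18–24 h. Values are mean ± s.d. of triplicates.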

[3] = tested on: AND TCRtg CD4^+ T cells in B6.K.Rag1^−/− mice; experiment: Homeostatic proliferation assay; assay type: in vivo, mouse; conditions: 0.5 mg i.p. on days -1 and +1; CFSE, flow cytometry
Summary of the method: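 Splenic AND CD4⁺ T cells were labeled with 5 µM CFSE, and 10⁶ cells/mouse were given retro-orbitally on day 0 to B6.K.Rag1⁻/⁻ recipients. Recipients received peptide i.p. (0.5 mg; also 0.1 mg) or Hb₆₄₋₇₆ control on days −1 and +1. After four days, inguinal and axillary nodes were pooled and CD4, Vα11 and CFSE analyzed by flow cytometry; totals counted. n = 8 mice/group over five experiments; Mann-Whitney.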

Sequence: GKKVITAFNEGLK [Hb]
- CD69 upregulation (in words) [1]: did not upregulate CD69
- positive selection of AND CD4SP cells (in words) (AND TCRtg DP thymocytes): did not positively select AND TCRtg T cells in thymic reaggregate culture
- stimulation of AND T cells (in words) ([2]; MCC:peptide 1:20): stimulatory
- stimulation of AND T cells (in words) ([2]; MCC:peptide 1:1,000): non-stimulatory
- homeostatic proliferation of AND TCRtg T cells (in words) [3]: proliferation of the AND TCRtg T cells
